Consider 13 compounds from ChEMBL document CHEMBL1134383, “Synthesis and pharmacology of 3-isoxazolol amino acids as selective antagonists at group I metabotropic glutamic acid receptors” (J Med Chem, 2001).

Chain of Metabotropic glutamate receptor 1 (Homo sapiens) (Q13255 19-1194 limits assumed): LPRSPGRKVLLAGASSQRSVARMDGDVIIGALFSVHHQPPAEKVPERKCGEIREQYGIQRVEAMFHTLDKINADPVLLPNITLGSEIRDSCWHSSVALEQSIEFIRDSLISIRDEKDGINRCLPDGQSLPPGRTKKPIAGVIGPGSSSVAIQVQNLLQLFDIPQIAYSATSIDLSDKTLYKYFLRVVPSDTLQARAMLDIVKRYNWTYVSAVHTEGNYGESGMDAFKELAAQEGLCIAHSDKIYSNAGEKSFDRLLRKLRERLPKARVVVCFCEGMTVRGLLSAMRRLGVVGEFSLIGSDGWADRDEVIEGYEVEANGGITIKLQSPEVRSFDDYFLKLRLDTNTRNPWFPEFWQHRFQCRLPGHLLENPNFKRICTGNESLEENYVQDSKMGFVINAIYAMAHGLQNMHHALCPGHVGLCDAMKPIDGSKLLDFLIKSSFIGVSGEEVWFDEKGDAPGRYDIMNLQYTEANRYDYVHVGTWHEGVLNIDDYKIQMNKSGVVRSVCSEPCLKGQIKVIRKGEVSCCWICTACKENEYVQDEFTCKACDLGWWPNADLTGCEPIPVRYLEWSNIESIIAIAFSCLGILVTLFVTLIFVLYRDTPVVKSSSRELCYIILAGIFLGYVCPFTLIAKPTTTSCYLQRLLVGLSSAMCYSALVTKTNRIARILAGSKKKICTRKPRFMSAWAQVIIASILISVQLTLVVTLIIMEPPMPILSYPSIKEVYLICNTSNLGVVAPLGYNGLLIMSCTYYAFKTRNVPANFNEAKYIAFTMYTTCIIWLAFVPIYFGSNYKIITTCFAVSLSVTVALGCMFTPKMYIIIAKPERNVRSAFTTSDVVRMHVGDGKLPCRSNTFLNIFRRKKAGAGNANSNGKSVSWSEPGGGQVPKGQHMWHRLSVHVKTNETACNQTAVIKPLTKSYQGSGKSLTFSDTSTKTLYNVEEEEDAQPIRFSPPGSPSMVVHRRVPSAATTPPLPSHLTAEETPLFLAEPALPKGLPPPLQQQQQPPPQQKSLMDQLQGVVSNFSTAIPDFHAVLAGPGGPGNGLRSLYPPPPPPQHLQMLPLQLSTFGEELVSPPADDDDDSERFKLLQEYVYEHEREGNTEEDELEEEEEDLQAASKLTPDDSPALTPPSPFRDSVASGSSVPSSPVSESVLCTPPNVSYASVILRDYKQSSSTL
Chain of Metabotropic glutamate receptor 2 (Homo sapiens) (Q14416 19-872 limits assumed): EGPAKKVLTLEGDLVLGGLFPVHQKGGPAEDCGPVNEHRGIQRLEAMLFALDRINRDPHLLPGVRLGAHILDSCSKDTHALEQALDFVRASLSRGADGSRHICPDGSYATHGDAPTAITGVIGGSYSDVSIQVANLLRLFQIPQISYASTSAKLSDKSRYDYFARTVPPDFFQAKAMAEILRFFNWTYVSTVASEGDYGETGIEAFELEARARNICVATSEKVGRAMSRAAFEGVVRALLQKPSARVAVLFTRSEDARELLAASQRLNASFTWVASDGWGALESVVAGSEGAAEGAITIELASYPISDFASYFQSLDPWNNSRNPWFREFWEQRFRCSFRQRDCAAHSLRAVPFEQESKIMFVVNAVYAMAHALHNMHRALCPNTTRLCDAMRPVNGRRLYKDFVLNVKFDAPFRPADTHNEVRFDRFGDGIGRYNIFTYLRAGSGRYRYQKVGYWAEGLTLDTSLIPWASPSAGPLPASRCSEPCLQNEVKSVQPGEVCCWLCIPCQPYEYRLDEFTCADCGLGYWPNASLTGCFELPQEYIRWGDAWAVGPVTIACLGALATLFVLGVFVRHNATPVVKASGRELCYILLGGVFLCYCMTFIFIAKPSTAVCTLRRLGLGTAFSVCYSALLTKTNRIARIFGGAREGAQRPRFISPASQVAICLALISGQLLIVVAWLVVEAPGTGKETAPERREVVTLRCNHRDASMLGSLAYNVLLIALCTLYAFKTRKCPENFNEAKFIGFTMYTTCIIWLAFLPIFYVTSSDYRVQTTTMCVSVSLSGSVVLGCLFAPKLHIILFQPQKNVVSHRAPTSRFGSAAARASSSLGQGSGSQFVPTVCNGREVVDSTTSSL
Chain of Metabotropic glutamate receptor 4 (Homo sapiens) (Q14833 whole entry): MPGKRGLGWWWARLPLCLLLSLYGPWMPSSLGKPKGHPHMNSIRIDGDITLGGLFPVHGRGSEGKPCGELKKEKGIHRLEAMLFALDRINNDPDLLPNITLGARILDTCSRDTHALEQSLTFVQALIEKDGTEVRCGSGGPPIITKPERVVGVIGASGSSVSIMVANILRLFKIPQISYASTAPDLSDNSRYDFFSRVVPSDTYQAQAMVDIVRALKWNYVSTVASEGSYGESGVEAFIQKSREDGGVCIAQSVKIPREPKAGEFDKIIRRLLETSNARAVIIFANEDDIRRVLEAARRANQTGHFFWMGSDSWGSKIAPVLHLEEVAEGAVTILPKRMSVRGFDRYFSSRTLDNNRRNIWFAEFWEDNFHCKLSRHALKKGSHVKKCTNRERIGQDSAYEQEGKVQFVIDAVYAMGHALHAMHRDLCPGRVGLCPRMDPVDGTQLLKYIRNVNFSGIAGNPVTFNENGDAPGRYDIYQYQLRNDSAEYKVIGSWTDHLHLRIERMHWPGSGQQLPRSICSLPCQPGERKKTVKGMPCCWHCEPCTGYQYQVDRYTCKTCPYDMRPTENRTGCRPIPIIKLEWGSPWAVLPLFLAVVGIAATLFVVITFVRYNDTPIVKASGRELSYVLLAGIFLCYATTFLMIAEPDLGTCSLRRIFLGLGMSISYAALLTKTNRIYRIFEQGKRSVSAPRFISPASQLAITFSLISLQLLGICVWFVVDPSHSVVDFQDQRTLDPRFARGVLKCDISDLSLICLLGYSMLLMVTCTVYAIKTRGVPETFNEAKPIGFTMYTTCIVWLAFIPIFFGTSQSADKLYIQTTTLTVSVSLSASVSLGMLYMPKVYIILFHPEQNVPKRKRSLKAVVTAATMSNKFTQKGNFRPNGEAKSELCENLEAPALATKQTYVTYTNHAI

The first test deals with Metabotropic glutamate receptor 5 (Homo sapiens) (UniProt P41594). Put plainly: Antagonist activity against mGlu 5a receptor in chinese hamster ovary cells using secondary messanger assay determined. As to conditions: Cricetulus griseus. In kind it is functional, cell-based. The method, boiled down: (§1)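 Cloned mGluRs measured with second-messenger assays; group I (mGlu1α, mGlu5α), mGlu2 and mGlu4α tested. Compounds tested for agonist and antagonist activity at 1 mM unless otherwise stated. Mean ± SEM of at least two independent results; some values estimated from partial concentration–response curves.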
Chain of Metabotropic glutamate receptor 5 (Homo sapiens) (P41594 21-1212 limits assumed): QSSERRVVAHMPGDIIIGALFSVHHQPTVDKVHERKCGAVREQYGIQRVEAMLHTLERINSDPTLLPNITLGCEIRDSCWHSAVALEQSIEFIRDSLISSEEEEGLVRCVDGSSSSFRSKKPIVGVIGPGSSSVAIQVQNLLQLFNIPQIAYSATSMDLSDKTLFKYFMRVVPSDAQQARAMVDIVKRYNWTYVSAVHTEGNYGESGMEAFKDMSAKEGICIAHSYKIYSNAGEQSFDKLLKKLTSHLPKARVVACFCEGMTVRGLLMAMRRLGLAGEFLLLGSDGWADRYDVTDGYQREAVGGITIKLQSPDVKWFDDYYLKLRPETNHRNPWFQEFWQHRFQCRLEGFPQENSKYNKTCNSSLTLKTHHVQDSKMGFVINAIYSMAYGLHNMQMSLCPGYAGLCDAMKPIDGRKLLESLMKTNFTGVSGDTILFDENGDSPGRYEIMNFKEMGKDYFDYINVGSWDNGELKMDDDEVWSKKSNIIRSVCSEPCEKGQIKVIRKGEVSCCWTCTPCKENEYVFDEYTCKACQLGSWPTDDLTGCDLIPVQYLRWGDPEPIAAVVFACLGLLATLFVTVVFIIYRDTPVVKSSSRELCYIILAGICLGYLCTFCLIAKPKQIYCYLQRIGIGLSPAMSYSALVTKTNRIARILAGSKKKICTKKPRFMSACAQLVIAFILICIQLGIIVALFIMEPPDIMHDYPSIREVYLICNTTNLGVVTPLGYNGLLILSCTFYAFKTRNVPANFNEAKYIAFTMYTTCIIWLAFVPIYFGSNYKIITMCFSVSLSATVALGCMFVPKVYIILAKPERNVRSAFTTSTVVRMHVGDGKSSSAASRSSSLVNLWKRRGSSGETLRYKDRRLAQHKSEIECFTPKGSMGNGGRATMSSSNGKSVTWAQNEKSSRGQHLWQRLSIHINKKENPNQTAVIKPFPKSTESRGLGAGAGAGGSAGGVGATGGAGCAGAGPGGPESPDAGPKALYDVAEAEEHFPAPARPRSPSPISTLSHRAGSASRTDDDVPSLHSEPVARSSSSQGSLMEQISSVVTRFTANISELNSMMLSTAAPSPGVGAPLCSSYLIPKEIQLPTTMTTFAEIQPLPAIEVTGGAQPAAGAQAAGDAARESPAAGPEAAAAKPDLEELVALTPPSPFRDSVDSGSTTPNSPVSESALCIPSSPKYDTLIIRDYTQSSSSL
Regarding `CCCCc1c(O)noc1C[C@H](N)C(=O)O`, the Kb is 97 µM.

In the case of `CCCCCCc1c(O)noc1C[C@H](N)C(=O)O`, the antagonist equilibrium constant (Kb) turned out to be 61 µM.

The target of the next test is Metabotropic glutamate receptor 2 (Homo sapiens) (UniProt Q14416). Description: Antagonist activity against mGlu 2 receptor in chinese hamster ovary cells using secondary messanger assay determined. The test is classed as functional, cell-based. As to conditions: Cricetulus griseus. In short, it runs like this:
as §1
On to `CCCCCCCCc1c(O)noc1CC(N)C(=O)O` (stereo not drawn), for which the Kb is above 100 µM.

The target in a further test is Glutamate receptor ionotropic, kainate. Description: Binding affinity for Ionotropic glutamate receptor kainate by [3H]-kainic acid displacement. In kind it is protein-complex assay, Rattus norvegicus.
Conditions: not given
In short, it runs like this: (§2)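 Radioligand displacement using [3H]AMPA (AMPA), [3H]KA (kainate) or [3H]CPP (NMDA) on membrane preparations. Mean ± SEM of at least three independent results; one value estimated. Low-solubility compounds tested only at 200 μM.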
Regarding `CCCCCCc1c(O)noc1CC(N)C(=O)O` (stereo not drawn), the IC50 is above 100 µM.

Compound `CCCCCc1c(O)noc1CC(N)C(=O)O` (stereo not drawn) gave an IC50 above 100 µM.

Turning to `NC(Cc1onc(O)c1-c1ccccc1)C(=O)O` (stereo not drawn), the IC50 is above 100 µM.

Take `CCCCCCc1c(O)noc1C[C@@H](N)C(=O)O`: the IC50 is above 100 µM.

`N[C@@H](Cc1onc(O)c1-c1ccccc1)C(=O)O` came in with an IC50 above 100 µM.

For the compound `CCCCc1c(C[C@H](N)C(=O)O)o[nH]c1=O`, the IC50 was above 100 µM.

The compound `CCCCCCCc1c(O)noc1CC(N)C(=O)O` (stereo not drawn) came in with an IC50 above 100 µM.

`CCCCCCc1c(O)noc1C[C@H](N)C(=O)O`: the concentration for half-maximal inhibition (IC50) is above 100 µM.

`N[C@@H](Cc1cc(=O)[nH]o1)C(=O)O` gave an IC50 above 100 µM.

In the case of `N[C@H](Cc1onc(O)c1-c1ccccc1)C(=O)O`, the IC50 was above 100 µM.

A further test is filed under the species Rattus norvegicus. Put plainly: Excitatory activity in the rat cortical slice model. In kind it is functional, organism-based.
Conditions: not given
The method, boiled down: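 Rat cortical slice depolarizations evoked by excitatory amino acids; agonists applied 90 s at each concentration, with receptor selectivity checked using NBQX (AMPA) or CPP (NMDA). Poorly soluble compounds tested up to 200 μM.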
Compound `CCCCCCc1c(O)noc1CC(N)C(=O)O` (stereo not drawn) registered an EC50 above 1000 µM.

`CCCCCc1c(O)noc1CC(N)C(=O)O` (stereo not drawn) gave a concentration for a half-maximal effect (EC50) of 630 µM.

Compound `NC(Cc1onc(O)c1-c1ccccc1)C(=O)O` (stereo not drawn) displayed an EC50 of 590 µM.

In the case of `CCCCCCc1c(O)noc1C[C@@H](N)C(=O)O`, the EC50 was above 1000 µM.

With `N[C@@H](Cc1onc(O)c1-c1ccccc1)C(=O)O`, the EC50 was 395 µM.

With `Cc1c(O)noc1CC(N)C(=O)O` (stereo not drawn), the midpoint of the response, the EC50, lay at 18 µM.

Regarding `CCCCCCCc1c(O)noc1CC(N)C(=O)O` (stereo not drawn), the half-maximal effective concentration (EC50) is above 500 µM.

In the case of `CCCCCCc1c(O)noc1C[C@H](N)C(=O)O`, the EC50 is above 1000 µM.

For `CCCCCCCCc1c(O)noc1CC(N)C(=O)O` (stereo not drawn), the EC50 is above 500 µM.

On to `N[C@@H](Cc1cc(=O)[nH]o1)C(=O)O`, for which the EC50 worked out at 330 µM.

In turn, `N[C@H](Cc1onc(O)c1-c1ccccc1)C(=O)O` gave a half-maximal effective concentration (EC50) above 1000 µM.

A further test deals with Glutamate NMDA receptor. Put plainly: Displacement of [3H]CPP from NMDA receptor. The test is classed as protein-complex assay, Rattus norvegicus.
Conditions: not given
In short, it runs like this: as §2
Regarding `CCCCCCc1c(O)noc1CC(N)C(=O)O` (stereo not drawn), the IC50 is above 100 µM.

For `CCCCCc1c(O)noc1CC(N)C(=O)O` (stereo not drawn), the IC50 was above 100 µM.

In turn, `NC(Cc1onc(O)c1-c1ccccc1)C(=O)O` (stereo not drawn) yielded an IC50 above 100 µM.

`CCCCCCc1c(O)noc1C[C@@H](N)C(=O)O` displayed an IC50 above 100 µM.

`N[C@@H](Cc1onc(O)c1-c1ccccc1)C(=O)O` had an IC50 above 100 µM.

Turning to `CCCCc1c(C[C@H](N)C(=O)O)o[nH]c1=O`, the IC50 was above 100 µM.

Compound `CCCCCCCc1c(O)noc1CC(N)C(=O)O` (stereo not drawn) showed a half-inhibitory concentration (IC50) above 100 µM.

On to `CCCCCCc1c(O)noc1C[C@H](N)C(=O)O`, for which the IC50 was above 100 µM.

For `N[C@@H](Cc1cc(=O)[nH]o1)C(=O)O`, the IC50 is above 100 µM.

As for `N[C@H](Cc1onc(O)c1-c1ccccc1)C(=O)O`, the IC50 was 31 µM.

Another test concerns the target Metabotropic glutamate receptor 1 (Homo sapiens) (UniProt Q13255). Put plainly: Antagonist activity against mGlu1-alpha receptor in chinese hamster ovary cells using secondary messanger assay determined. In kind it is functional, cell-based. As to conditions: Cricetulus griseus. In short, it runs like this:
as §1
In turn, `CCCCCCc1c(O)noc1C[C@H](N)C(=O)O` showed a Kb of 30 µM.

Consider `CCCCCCCCc1c(O)noc1CC(N)C(=O)O` (stereo not drawn), for which the antagonist equilibrium constant (Kb) is above 100 µM.

Another test concerns the target Glutamate receptor ionotropic, AMPA (Rattus norvegicus, UniProt P19490+P19491+P19492+P19493). Description: Binding affinity for AMPA receptor using [3H]AMPA. The test is classed as protein-complex assay.
Conditions: not given
In short, it runs like this: as §2
In turn, `CCCCCCc1c(O)noc1CC(N)C(=O)O` (stereo not drawn) yielded an IC50 above 100 µM.

Consider `CCCCCc1c(O)noc1CC(N)C(=O)O` (stereo not drawn), for which the IC50 was 11 µM.

With `NC(Cc1onc(O)c1-c1ccccc1)C(=O)O` (stereo not drawn), the IC50 stood at 39 µM.

In turn, `CCCCCCc1c(O)noc1C[C@@H](N)C(=O)O` yielded an IC50 above 100 µM.

In turn, `N[C@@H](Cc1onc(O)c1-c1ccccc1)C(=O)O` gave an IC50 of 23 µM.

Compound `Cc1c(O)noc1CC(N)C(=O)O` (stereo not drawn) showed an IC50 of 0.32 µM.

`CCCCc1c(C[C@H](N)C(=O)O)o[nH]c1=O` yielded an IC50 of 0.48 µM.

As to `CCCCCCCc1c(O)noc1CC(N)C(=O)O` (stereo not drawn), the IC50 is above 100 µM.

Turning to `CCCCCCc1c(O)noc1C[C@H](N)C(=O)O`, the IC50 is above 100 µM.

For `N[C@@H](Cc1cc(=O)[nH]o1)C(=O)O`, the IC50 was 0.8 µM.

In turn, `N[C@H](Cc1onc(O)c1-c1ccccc1)C(=O)O` yielded a half-inhibitory concentration (IC50) above 100 µM.

The next test concerns the target Metabotropic glutamate receptor 4 (Homo sapiens) (UniProt Q14833). Description: Antagonist activity against mGlu 4a receptor in chinese hamster ovary cells using secondary messanger assay determined. As to conditions: Cricetulus griseus. The test is classed as functional, cell-based. In short, it runs like this: as §1
`CCCCCCCCc1c(O)noc1CC(N)C(=O)O` (stereo not drawn) showed an antagonist dissociation constant (Kb) above 100 µM.
